Assay results: ChEMBL document CHEMBL4219255, “Targeting Transient Receptor Potential Vanilloid 1 (TRPV1) Channel Softly: The Discovery of Passerini Adducts as a Topical Treatment for Inflammatory Skin Disorders” (J Med Chem, 2018)
Activity calls are given as the source filed them. No cut-off for these calls is given here.

Assays:
[1] = target: Transient receptor potential cation channel subfamily V member 1 (Homo sapiens, UniProt Q8NER1); experiment: Antagonist activity at TRPV1 (unknown origin) expressed in human SH-SY5Y cells assessed as inhibition of capsaicin-induced calcium increase after 25 mins by Fluo-4 NW dye-based fluorescence assay; assay type: cell-based
[2] = Drug metabolism in human liver S9 fraction assessed as residual substrate levels at 50 uM up to 60 mins by HPLC-UV analysis; assay type: ADME, subcellular; settings: read-out: Stability
[3] = Drug metabolism in human keratinocytes assessed as residual substrate levels at 50 uM up to 120 mins by HPLC-UV analysis; assay type: ADME, cell-based, Keratinocyte; settings: read-out: Stability
Cocaine esterase = target: T1, Cocaine esterase (Homo sapiens, UniProt O00748); experiment: Drug metabolism assessed as recombinant human CE2-mediated compound hydrolysis by measuring rate constant at 50 uM up to 30 mins by LC-UV analysis; assay type: ADME; settings: 0.5 h
T1 sequence (O00748 whole entry): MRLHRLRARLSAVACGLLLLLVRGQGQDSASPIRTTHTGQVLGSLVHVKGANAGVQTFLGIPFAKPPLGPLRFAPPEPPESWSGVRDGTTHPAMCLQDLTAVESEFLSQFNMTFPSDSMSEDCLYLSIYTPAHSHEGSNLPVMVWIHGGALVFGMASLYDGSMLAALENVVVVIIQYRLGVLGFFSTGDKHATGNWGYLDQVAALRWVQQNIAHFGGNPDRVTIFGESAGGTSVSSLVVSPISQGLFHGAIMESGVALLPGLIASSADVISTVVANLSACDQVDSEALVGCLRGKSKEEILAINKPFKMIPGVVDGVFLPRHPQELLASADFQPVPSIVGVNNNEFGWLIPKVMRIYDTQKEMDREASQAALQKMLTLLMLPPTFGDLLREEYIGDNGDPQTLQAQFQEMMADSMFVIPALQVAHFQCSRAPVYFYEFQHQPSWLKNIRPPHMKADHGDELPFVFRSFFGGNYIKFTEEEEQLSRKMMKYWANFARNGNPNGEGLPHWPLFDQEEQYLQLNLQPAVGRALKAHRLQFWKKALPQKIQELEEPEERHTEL
Method in brief: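 Recombinant human carboxylesterase isoforms 1 and 2 were each incubated with the test ester. Hydrolysis was followed by HPLC-UV, tracking the disappearance of the substrate over incubation time relative to the initial amount. Chromatograms were also checked for peaks of the expected hydrolysis metabolites.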

[4] = target: Transient receptor potential cation channel subfamily V member 1 (Rattus norvegicus) (UniProt O35433); experiment: Modulatory activity against TRPV1 in Wistar rat neonatal dorsal root ganglia assessed as reduction in capsaicin-evoked action potential by measuring mean spike frequency ratio (P2/P1) at 10 uM by microelectrode array analysis (reference value: 0.87 +/- 0.04)
Method in brief: (§1)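 Capsaicin-evoked action potential firing recorded with test agent at 10 µM. Response expressed as the P2/P1 mean spike frequency ratio.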

[5] = target: Transient receptor potential cation channel subfamily V member 1 (Rattus norvegicus) (UniProt O35433); experiment: Inhibition of TRPV1 in Wistar rat neonatal dorsal root ganglia assessed as reduction in capsaicin-induced neuronal excitability by microelectrode array analysis
Mus musculus [6] = experiment: Analgesic activity in CFA-induced thermal hyperalgesia C57BL/6 mouse model assessed as reduction in latency time required to elicit paw withdrawal in response to radiant heat applied to the plantar surface of a hind paw at 10 to 100 ug administered as intraplantar injection treated at 24 hrs post CFA injection measured at 60 mins post dose; assay type: functional, organism-based
Mus musculus [7] = experiment: Analgesic activity in CFA-induced thermal hyperalgesia C57BL/6 mouse model assessed as reduction in CFA-induced ipsilateral paw withdrawal latency at 10 mg/kg, iv treated at 24 hrs post CFA injection measured at 60 mins post dose; assay type: functional, organism-based
Mus musculus [8] = experiment: Effect on thermal nociception of the contralateral paw in CFA-induced thermal hyperalgesia C57BL/6 mouse model at 10 to 100 ug administered as intraplantar injection treated at 24 hrs post CFA injection measure up to 120 mins; assay type: ADME, organism-based; settings: in vivo, other
[9] = target: Transient receptor potential cation channel subfamily V member 1 (Rattus norvegicus) (UniProt O35433); experiment: Modulatory activity against TRPV1 in Wistar rat neonatal dorsal root ganglia assessed as inhibition of capsaicin-evoked action potential at 10 uM by microelectrode array analysis relative to control; method in brief: as §1

Transient receptor potential cation channel subfamily V member 1 (Rattus norvegicus), sequence (O35433 whole entry): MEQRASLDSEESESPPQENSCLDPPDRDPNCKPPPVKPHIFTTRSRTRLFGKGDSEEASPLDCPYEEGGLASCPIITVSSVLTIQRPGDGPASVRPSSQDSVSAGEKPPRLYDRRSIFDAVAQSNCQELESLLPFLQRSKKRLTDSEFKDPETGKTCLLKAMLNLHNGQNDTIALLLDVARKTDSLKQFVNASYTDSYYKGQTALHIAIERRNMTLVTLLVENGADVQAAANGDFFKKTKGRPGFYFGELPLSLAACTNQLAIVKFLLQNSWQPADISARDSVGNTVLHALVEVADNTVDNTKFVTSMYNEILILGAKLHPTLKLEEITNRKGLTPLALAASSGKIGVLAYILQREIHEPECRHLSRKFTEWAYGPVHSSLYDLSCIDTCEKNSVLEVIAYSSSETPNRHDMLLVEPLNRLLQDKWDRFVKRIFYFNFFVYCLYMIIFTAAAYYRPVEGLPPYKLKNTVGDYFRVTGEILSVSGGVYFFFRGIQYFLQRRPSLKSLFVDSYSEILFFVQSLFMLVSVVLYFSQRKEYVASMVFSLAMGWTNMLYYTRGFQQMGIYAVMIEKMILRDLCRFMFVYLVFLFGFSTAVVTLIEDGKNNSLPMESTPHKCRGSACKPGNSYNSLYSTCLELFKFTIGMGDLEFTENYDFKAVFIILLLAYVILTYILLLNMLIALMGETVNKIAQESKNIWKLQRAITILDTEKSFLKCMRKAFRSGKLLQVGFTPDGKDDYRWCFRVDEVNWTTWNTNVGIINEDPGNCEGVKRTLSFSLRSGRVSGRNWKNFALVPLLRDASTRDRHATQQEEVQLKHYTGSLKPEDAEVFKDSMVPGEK
Transient receptor potential cation channel subfamily V member 1, sequence (Q8NER1 whole entry): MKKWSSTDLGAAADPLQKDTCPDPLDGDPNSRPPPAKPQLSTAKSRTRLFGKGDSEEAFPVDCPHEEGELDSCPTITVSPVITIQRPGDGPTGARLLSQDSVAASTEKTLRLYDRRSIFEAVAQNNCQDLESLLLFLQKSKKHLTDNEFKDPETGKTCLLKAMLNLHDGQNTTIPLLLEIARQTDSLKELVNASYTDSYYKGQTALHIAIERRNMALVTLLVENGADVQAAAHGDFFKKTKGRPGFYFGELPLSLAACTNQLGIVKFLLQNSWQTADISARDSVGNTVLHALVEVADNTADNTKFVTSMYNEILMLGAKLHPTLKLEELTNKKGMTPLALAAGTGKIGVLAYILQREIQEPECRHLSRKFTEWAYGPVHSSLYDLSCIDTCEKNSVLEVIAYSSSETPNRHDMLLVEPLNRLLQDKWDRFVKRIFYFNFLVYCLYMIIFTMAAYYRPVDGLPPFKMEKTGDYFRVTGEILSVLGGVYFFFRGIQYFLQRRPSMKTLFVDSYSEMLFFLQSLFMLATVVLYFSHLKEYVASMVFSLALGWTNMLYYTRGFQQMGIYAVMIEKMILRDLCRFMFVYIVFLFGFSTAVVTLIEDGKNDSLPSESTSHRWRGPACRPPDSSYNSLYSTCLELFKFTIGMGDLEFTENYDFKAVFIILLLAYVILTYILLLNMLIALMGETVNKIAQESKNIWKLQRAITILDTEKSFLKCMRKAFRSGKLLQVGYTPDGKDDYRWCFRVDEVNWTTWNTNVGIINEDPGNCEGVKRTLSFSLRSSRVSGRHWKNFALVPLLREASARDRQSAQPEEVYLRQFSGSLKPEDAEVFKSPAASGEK

IC50 [1]: 930 nM
remaining at 1 h, 50 µM [2]: 0%
remaining at 2 h, 50 µM [3]: 22.6%
K (Cocaine esterase): 0.0555 min⁻¹
Ratio [4]: 0.53
inhibition [5]: Dose-dependent effect
inhibition [9]: 43%
Structure (SMILES): CCCCCCCCCCCC(=O)OCC(=O)NCc1cc(OC)c(O)cc1I
Activity (Mus musculus [6]): Active
Activity (Mus musculus [7]): Active
Activity (Mus musculus [8]): Non-Toxic
